# This is a sample that favours compounds with a hit; in the whole collection about 2% have one here.
# RAD54 inh – inhibitors of human RAD54 branch migration, primary screen, biochemical, fluorescence, single point; 360,000 compounds, 0.14% hits; RAD54 Holliday junction branch migration, FAM/BHQ fluorescence; AID 602329, 2012; inhibition, % at 10.4 µM; DNA repair and recombination protein RAD54-like (Homo sapiens), Q92698;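 active means mean normalized replicate activity at least 40 and at least half of replicates scoring 40 or more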;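 further: inhibitors cause a drop in the FAM fluorescence signal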
# RAD52 inh – RAD52 DNA annealing inhibitors, primary screen, biochemical, FRET, single point, set 2 | DNA repair protein RAD52 homolog (Homo sapiens), P43351 | recombinant RAD52 DNA annealing, FRET fluorescence | inhibition, % at 18.7 µM | 360,000 compounds, 0.46% hits;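 active means every replicate showing at least 50% inhibition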
# E-selectin induc – E-selectin induction in HUVECs, primary screen, imaging, HUVEC, immunofluorescence imaging, single point | P16581 | normalized: neutral wells 0, TNF-alpha wells 100 | activation, % at 7.58 µM | 260,000 compounds, 0.37% hits | AID 686992, 2013;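 active means mean E-selectin-positive cell signal at least 10% of the positive control, reached in at least 60% of replicates, without over 20% cell loss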
# Target sequence (P16581 whole entry, looked up): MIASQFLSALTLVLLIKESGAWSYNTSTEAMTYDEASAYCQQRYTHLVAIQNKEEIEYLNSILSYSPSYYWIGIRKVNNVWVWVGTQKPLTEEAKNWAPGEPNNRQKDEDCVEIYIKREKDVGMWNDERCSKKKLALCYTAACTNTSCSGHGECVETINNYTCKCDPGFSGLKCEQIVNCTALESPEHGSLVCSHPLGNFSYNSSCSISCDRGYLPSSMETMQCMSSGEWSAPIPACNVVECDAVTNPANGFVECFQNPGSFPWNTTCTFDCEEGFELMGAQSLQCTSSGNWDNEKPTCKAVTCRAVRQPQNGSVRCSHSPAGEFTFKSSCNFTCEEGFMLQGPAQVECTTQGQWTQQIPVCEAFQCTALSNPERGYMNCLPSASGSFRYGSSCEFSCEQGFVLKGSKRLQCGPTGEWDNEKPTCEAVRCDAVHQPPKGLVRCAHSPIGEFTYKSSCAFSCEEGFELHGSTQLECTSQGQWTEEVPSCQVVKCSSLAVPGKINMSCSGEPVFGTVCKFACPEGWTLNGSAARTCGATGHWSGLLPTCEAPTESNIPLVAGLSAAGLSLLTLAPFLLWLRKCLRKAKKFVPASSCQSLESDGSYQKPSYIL
#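 System: HUVEC / Compound: single concentration / Signal: immunofluorescence imaging / Read-out: percent E-selectin-positive cells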
# PglD DTNB – C. jejuni PglD acetyltransferase inhibitors, primary screen, biochemical, DTNB colorimetric, single point; UDP-N-acetylbacillosamine N-acetyltransferase PglD (Campylobacter jejuni); purified PglD enzyme, DTNB colorimetric CoA detection; inhibition, % at 12.5 µM; 360,000 compounds, 0.098% hits; in the data active means inhibition above about 16%, passing the limit was not always enough
# rRNA inh HTS – reduced GFP signal of wild-type E. coli, primary screen, bacterial rRNA inhibitor project, GFP/RFP fluorescence, OD600, single point | AID 720706, 2013 | GFP signal change (wild-type ribosome), % (no concentration beside the values) | 350,000 compounds, 1.6% hits | E. coli WT GFP vs humanized-ribosome RFP mutants, 24 h; hits give low values; DMSO median 0, no signal -100;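 active means significant combined selectivity score with lowered wild-type GFP, culture density cut under 30%, mutant RFP and density less affected; inactive means any of these conditions unmet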
# XiGFP reactiv – activators of inactive X chromosome reactivation, primary screen, imaging, XiGFP fibroblasts, GFP high-content imaging, set 2; activation, % at 7.58 µM; 360,000 compounds, 0.055% hits; XiGFP mouse fibroblasts, % GFP-positive cells imaging, 3 d; cells co-treated with 5-aza-dC sensitizer; scaled so ellipticine positive control = 100%; AID 743238, 2013;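 active means mean normalized replicate activation at least 10% and every replicate at or above 10%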
#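 Assay system – SV40-immortalized XiGFP fibroblast cells, line 68-5-11 · Buffer or medium – DMEM supplemented with 5-aza-dC as sensitizing agent · Dosing – one concentration, pinned · Benchmarks – positive control ellipticine, 6 µM final · Times – 3 days compound exposure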
# Numbers stand for hits; . = inactive; / = no result given.
SMILES,RAD54 inh,RAD52 inh,E-selectin induc,PglD DTNB,rRNA inh HTS,XiGFP reactiv
CCCC(=O)Nc1ccc2c(c1)C(=O)N(C)C[C@@H](OC)[C@@H](C)CN(CCC)[C@H](C)CO2,.,.,.,.,.,.
C[C@@H]1CN([C@H](C)CO)C(=O)c2cccc(NC(=O)Nc3ccc4c(c3)OCO4)c2O[C@@H]1CN(C)Cc1ccc(Oc2ccccc2)cc1,.,.,.,.,.,.
C[C@H]1CN([C@@H](C)CO)C(=O)Cc2cc(NC(=O)Nc3cccc4ccccc34)ccc2O[C@@H]1CN(C)Cc1ccc2c(c1)OCO2,.,.,/,.,.,.
O=C(C[C@@H]1CC[C@@H]2[C@H](COC[C@H](O)CN2Cc2ccncc2)O1)NCc1ccncc1,.,.,.,.,.,.
O=C(NCc1cccc(Cl)c1)c1ccc(-n2ccnc2)c2ccoc12,.,.,.,.,.,.
Cc1cc(C)cc(-n2c(C)cc(/C=N\NC(=O)COc3cccc4cccnc34)c2C)c1,.,.,/,.,-21,.
COc1ccc(C=CC(=O)c2cc(O)ccc2O)cc1,.,.,.,.,-36.3,.
CCCN(C)C[C@@H]1Oc2ncc(-c3ccc(F)cc3)cc2C(=O)N([C@H](C)CO)C[C@@H]1C,.,.,.,.,.,.
COC(=O)c1cccc(NC(=S)Nc2ccc(Cl)c(Cl)c2)c1,.,.,/,.,-47.7,.
Cc1ccc(OCC(=O)N2N=C(c3ccc(Cl)cc3)CC2c2ccco2)c([N+](=O)[O-])n1 (stereo unspecified),/,.,/,/,.,.
Cc1ccccc1C(=O)N1CCC(C(=O)NN2C(=O)NC3(CCC(C)CC3)C2=O)CC1 (stereo unspecified),.,.,/,.,/,.
O=C(O)c1cccc(S(=O)(=O)N(Cc2ccccc2)c2ccc(Cl)cc2)c1,.,.,.,.,-44,.
C[C@@H]1CN([C@H](C)CO)C(=O)c2cc(NC(=O)C3CC3)ccc2O[C@@H]1CN(C)S(=O)(=O)c1ccc(Cl)cc1,.,.,.,.,.,.
CCOC(=O)Cn1cc(/C=C(/C#N)C(=O)NC(C)C)c2ccccc21,.,.,83,.,.,.
N#CC1(NC(=O)CSc2nc3ccc([N+](=O)[O-])cc3s2)CCCCC1,/,.,.,/,-17,.
C[C@@H]1CN([C@H](C)CO)C(=O)c2ccccc2-c2ccccc2CO[C@@H]1CN(C)C(=O)Nc1ccc(-c2ccccc2)cc1,/,.,.,/,.,.
C[C@@H]1CN([C@@H](C)CO)C(=O)Cc2cc(NC(=O)CCCCCC(=O)Nc3ccccc3N)ccc2O[C@@H]1CN(C)C(=O)Nc1ccc2c(c1)OCO2,.,.,181,.,.,.
COc1ccccc1-c1nnc(NC(=O)C(C)Sc2nncn2C)s1 (stereo unspecified),/,.,/,/,.,.
CN(c1ccccc1)S(=O)(=O)c1ccc(Cl)c(C(=O)OCC(=O)c2c(N)n(C)c(=O)n(C)c2=O)c1,.,.,.,.,-21.1,.
O=C(CSc1nnc(SCC(=O)c2ccco2)s1)c1ccco1,.,/,/,.,/,/
Cc1ccc2nc(-c3ccc(NC(=O)COCC(=O)O)cc3)sc2c1,.,.,.,.,-35,.
O=C(/C=C/c1cn(-c2ccccc2)nc1-c1cccs1)NCCN1CCOCC1,.,.,.,.,-30,.
O=C(NNC(=O)C12CC3CC(CC(C3)C1)C2)c1cnccn1,.,/,/,.,/,.
COc1ccc(NC(=O)Nc2ccc3c(c2)CC(=O)N([C@H](C)CO)C[C@H](C)[C@@H](CN(C)Cc2ccc(Oc4ccccc4)cc2)O3)cc1,.,67.0,.,.,.,.
O=C(Nc1cc(F)ccc1F)N1C[C@@H]2[C@H](c3ccccc31)[C@H](CO)N2Cc1ccncc1,.,.,.,.,-43,.
SMILES,RAD54 inh,RAD52 inh,E-selectin induc,PglD DTNB,rRNA inh HTS,XiGFP reactiv
CCCCNC(=O)N1c2ccccc2CC1C (stereo unspecified),/,.,155,/,.,.
Nc1nn(-c2ccccc2)c2ccc([N+](=O)[O-])cc12,.,.,.,.,-21,.
C[C@H](CO)N1C[C@H](C)[C@H](CN(C)C(=O)Nc2ccccc2)OCCCC[C@H](C)Oc2ccc(NC(=O)CCC(F)(F)F)cc2C1=O,.,.,/,.,.,.
CCCC(=O)c1cc(F)c(N2CCN(CCC#N)CC2)cc1C,.,/,/,.,/,/
CCOC(=O)C1(CC2CCCCO2)CCN(C(=O)Nc2ccc(C(=O)OC)cc2)CC1 (stereo unspecified),.,.,.,.,-19.1,.
CC(NCCC1(C(C)C)CCOC(C)(C)C1)c1cccs1 (stereo unspecified),.,.,.,.,.,.
Cc1noc(C)c1NC(=O)Nc1ccc2c(c1)C(=O)N([C@H](C)CO)C[C@H](C)[C@@H](CN(C)C)O2,.,.,/,.,.,.
O=C(COC(=O)c1ccccc1NCCO)NNC(=O)c1cccs1,.,.,428,.,.,.
COc1ccc(CCNS(=O)(=O)c2ccc3c(c2)NC(=O)CS3)cc1OC,.,.,114.2,.,.,.
Cc1nc2ccc(NC(=O)NC(=O)c3c(Cl)cccc3Cl)cc2o1,/,.,64,/,.,.
O=C(c1ccc([N+](=O)[O-])cc1)N(Cc1ccccc1)Cc1ccccc1,.,.,.,.,-26,.
C[C@@H]1CN([C@H](C)CO)C(=O)Cc2cc(NC(=O)Nc3ccc(F)cc3)ccc2O[C@H]1CN(C)S(=O)(=O)c1cn(C)cn1,/,/,.,/,.,.
CNc1ccc(C=C2C=Cc3ccccc32)cc1,/,.,.,/,-20,.
CC(C)C#Cc1ccc2c(c1)O[C@@H](CN(C)Cc1cncnc1)[C@H](C)CN([C@H](C)CO)S2(=O)=O,.,.,.,.,.,.

# Screening results from PubChem BioAssay.
